Data reported in ChEMBL document CHEMBL4145672, “Structural Characterization of Terpenoids from Abies holophylla Using Computational and Statistical Methods and Their Biological Activities” (J Nat Prod, 2018).

What was measured:
BV-2 = assay: Antiinflammatory activity in mouse BV2 cells assessed as inhibition of LPS-induced nitric oxide production measured after 24 hrs by Griess assay; format: functional, cell-based; settings: BV-2, 24 h
Method in brief: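 Murine microglial BV2 cells were seeded at 4 × 10^4 cells/well and exposed to a range of compound concentrations. LPS (100 ng/mL) was added and cells were incubated 24 h. Nitrite in the medium was reacted 10 min with Griess reagent (0.1% N-1-naphthylethylenediamine dihydrochloride, 1% sulfanilamide in 5% phosphoric acid), read at 570 nm and quantified against a sodium nitrite standard curve. IC50 values are reported.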

[1] = Cytotoxicity against mouse BV2 cells assessed as cell viability at 20 uM measured after 24 hrs by MTT assay relative to control; format: cell-based, BV-2; settings: read-out: Activity
Method in brief: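 BV2 cells under the NO assay conditions (LPS 100 ng/mL, 24 h) were given 20 μM of each compound, with some data collected at 5 μM. Viability was measured by MTT and expressed as percent. Values are means ± SD of three independent experiments.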

C6 [2] = assay: Neuroprotective activity in rat C6 cells assessed as induction of nerve growth factor secretion at 20 uM measured after 24 hrs by ELISA relative to control; format: functional
Method in brief: (§1)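 Rat C6 glioma cells were seeded at 1 × 10^5 cells/well. After 24 h they were switched to serum-free DMEM and treated with compound (20 μM, some at 5 μM) for 24 h. NGF secreted into the conditioned medium was quantified by ELISA and expressed as percent of untreated control (100%). Values are means ± SD of three independent experiments.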

[3] = Cytotoxicity against rat C6 cells assessed as cell viability at 20 uM measured after 24 hrs by MTT assay relative to control; format: cell-based; settings: read-out: Activity
Method in brief: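 Rat C6 glioma cells were seeded at 1 × 10^5 cells/well. After 24 h they were switched to serum-free DMEM containing 20 μM compound for another 24 h. Viability was determined by MTT as percent of untreated control, some data at 5 μM. Values are means ± SD of three independent experiments.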

SK-OV-3 = assay: Cytotoxicity against human SKOV3 cells assessed as cell growth inhibition measured after 48 hrs by sulforhodamine B assay; format: functional, cell-based; settings: SK-OV-3, 48 h
Method in brief: (§2)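 The SRB assay was run on ATCC-derived human tumor lines maintained at the Korea Research Institute of Chemical Technology. Read-out was cell growth. IC50 is the concentration giving 50% growth inhibition. Cisplatin served as positive control.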

HCT-15 = assay: Cytotoxicity against human HCT15 cells assessed as cell growth inhibition measured after 48 hrs by sulforhodamine B assay; format: functional, cell-based; settings: HCT-15, 48 h; method in brief: as §2
SK-MEL-2 = assay: Cytotoxicity against human SK-MEL-2 cells assessed as cell growth inhibition measured after 48 hrs by sulforhodamine B assay; format: functional, cell-based; settings: SK-MEL-2, 48 h; method in brief: as §2
A549 = assay: Cytotoxicity against human A549 cells assessed as cell growth inhibition measured after 48 hrs by sulforhodamine B assay; format: functional, cell-based; settings: A549, 48 h; method in brief: as §2
[4] = Cytotoxicity against mouse BV2 cells assessed as cell viability at 5 uM measured after 24 hrs by MTT assay relative to control; format: cell-based, BV-2; settings: read-out: Activity
Method in brief: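 BV2 murine microglia were seeded at 4 × 10^4 cells/well, exposed to compound (5 μM here), and stimulated with LPS 100 ng/mL for 24 h. Viability was read by MTT and expressed as % of control. Values are means ± SD of three independent experiments.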

C6 [5] = assay: Neuroprotective activity in rat C6 cells assessed as induction of nerve growth factor secretion at 5 uM measured after 24 hrs by ELISA relative to control; format: functional; method in brief: as §1
[6] = Cytotoxicity against rat C6 cells assessed as cell viability at 5 uM measured after 24 hrs by MTT assay relative to control; format: cell-based; settings: read-out: Activity
Method in brief: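 C6 glioma cells were seeded at 1 × 10^5 cells/well, grown 24 h, then switched to serum-free DMEM with compound (5 μM here) for another 24 h. Viability was read by MTT as % of untreated cells. Values are means ± SD of three independent experiments.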

Row | Structure (SMILES) | IC50 (BV-2) [µM] | viability at 24 h, 20 µM [1] [%] | Activity (C6 [2]) [%] | viability at 24 h, 20 µM [3] [%] | IC50 (SK-OV-3) [µM] | IC50 (HCT-15) [µM] | IC50 (SK-MEL-2) [µM] | IC50 (A549) [µM] | viability at 24 h, 5 µM [4] [%] | Activity (C6 [5]) [%] | viability at 24 h, 5 µM [6] [%]
1 | C/C(=C\CC[C@@H](C)[C@H]1CC[C@@]2(C)[C@@H]3CC[C@H]4C(C)(C)[C@@H](O)CC[C@@]45C[C@@]35CC[C@]12C)C(=O)O [MANGIFEROLIC ACID] | 12.8 | 35.2 | 128.6 | 79.3 |  |  |  |  |  |  | 
2 | C=C(CC(=O)C[C@@H](C)[C@]1(C)CCC(=C)[C@]12CC[C@@H]1C2=CC[C@@H](C(=C)C)[C@]1(C)CCC(=O)O)C(=O)O |  |  | 173.3 | 112 |  |  |  |  |  |  | 
3 | CC1=CC(O)(C[C@@H](C)[C@H]2CC[C@@]3(C)C4=CC[C@H]5C(C)(C)C(=O)CC[C@]5(C)[C@@H]4CC[C@]23C)OC1=O (stereo not given in full) | 10.2 | 15.9 |  |  | > 10 | > 10 | 4.1 | 9.4 |  |  | 
4 | C[C@]12CCC[C@@](C)(C(=O)O)[C@@H]1CCC1=CC(=O)CC[C@@H]12 | 18.1 | 124 |  |  |  |  |  |  |  |  | 
5 | C/C(=C\[C@H](O)C[C@@H](C)[C@H]1CC[C@@]2(C)C3=CC[C@H]4C(C)(C)C(=O)CC[C@]4(C)[C@@H]3CC[C@]12C)C(=O)O | 29.8 | 125 | 140.9 | 111 | > 10 | > 10 | 8.8 | > 10 |  |  | 
6 | CCCCC/C=C/C(=O)CCc1ccc(O)c(OC)c1 [SHOGAOL] |  |  | 158.2 | 110 |  |  |  |  |  |  | 
7 | CC(=O)/C=C/C1[C@](C)(O)CC[C@H]2C(C)(C)CCC[C@]12C (stereo not given in full) | 9.8 | 114 |  |  |  |  |  |  |  |  | 
8 | C/C(=C\CO)[C@H](O)C[C@@H]1[C@@]2(C)CCCC(C)(C)[C@@H]2CC[C@@]1(C)O |  |  | 127.9 | 104 |  |  |  |  |  |  | 
9 | C=C[C@@]1(C)O[C@]2(C)CC[C@H]3C(C)(C)CCC[C@]3(C)[C@H]2C[C@H]1O | 25 | 112 |  |  |  |  |  |  |  |  | 
10 | C/C(=C\CC[C@@H](C)[C@H]1CC[C@@]2(C)[C@@H]3CC[C@H]4C(C)(C)C(=O)CC[C@@]45C[C@@]35CC[C@]12C)C(=O)O [MANGIFERONIC ACID] | 9 | 21 |  |  |  |  |  |  |  |  | 
11 | C=C(C)[C@@H]1C=CC2=C3CC[C@@](C)([C@H](C)CC(=O)C[C@@H](C)C(=O)O)[C@]3(C)CC[C@H]2[C@@]1(C)CCC(=O)O |  |  | 146.1 | 110 |  |  |  |  |  |  | 
12 | C/C(=C\C(=O)C[C@@H](C)[C@@H]1CC=C2C3=CC[C@H]4C(C)(C)[C@H](O)CC[C@]4(C)[C@@H]3CC[C@]21C)C(=O)O | 10.3 | 9.9 | 156 | 85.7 | > 10 | > 10 | 7.2 | > 10 |  |  | 
13 | C=C[C@@]1(C)C=C2CC[C@@H]3[C@](C)(CCC[C@@]3(C)C(=O)O)[C@H]2CC1 [PIMARIC ACID] | 13.6 | 117 |  |  |  |  |  |  |  |  | 
14 | CC1=CC(O)(C[C@@H](C)[C@]2(C)CC=C3C4=CC[C@H]5C(C)(C)[C@H](O)CC[C@]5(C)[C@@H]4CC[C@]32C)OC1=O (stereo not given in full) | 4 | 9.7 | 121.7 | 56.7 | > 10 | > 10 | 4.2 | > 10 | 154 | 158.1 | 108
15 | C[C@@H]1C[C@]2(C[C@@H](C)[C@]3(CC[C@@]4(C)[C@@H]5CC[C@H]6C(C)(C)[C@H](O)CC[C@@]67C[C@@]57CC[C@@]43C)O2)OC1=O |  |  | 149.3 | 107 | > 10 | > 10 | 8.5 | > 10 |  |  | 
16 | CC1(C)CCC[C@]2(C)[C@H]3CC(=O)O[C@]3(C)CC[C@@H]12 | 20.3 | 131 |  |  |  |  |  |  |  |  | 
17 | C=C[C@@](C)(O)[C@H]1C[C@@H]2[C@@]3(C)CCCC(C)(C)[C@@H]3CC[C@@]2(C)O1 | 42.2 | 118 |  |  |  |  |  |  |  |  | 
18 | C=C(C)[C@@H]1CC=C2[C@@H](CC[C@]23C(=C)CC[C@@]3(C)[C@H](C)CC(=O)/C=C(\C)C(=O)O)[C@@]1(C)CCC(=O)O | 19.1 | 136 | 195.1 | 104 |  |  |  |  |  |  | 
19 | C=C(CC(=O)C[C@@H](C)[C@H]1CC[C@@]2(C)C3=CC[C@H]4C(C)(C)C(=O)CC[C@]4(C)[C@@H]3CC[C@]12C)C(=O)O | 15 | 125 | 178.9 | 98.5 |  |  |  |  |  |  | 
20 | CC1(C)O[C@H]2C[C@H]3C(=C[C@]21O)CC[C@@H]1[C@]3(C)CCC[C@@]1(C)C(=O)O |  |  | 136.9 | 99 |  |  |  |  |  |  | 
21 | C=C(C)[C@@H]1CC=C2[C@@H](CC[C@]3(C)[C@@H]([C@H](C)C[C@@H]4C[C@@H](C)C(=O)O4)CC[C@@]23C)[C@@]1(C)CCC(=O)OC | 17.3 | 123 |  |  | > 10 | 8.1 | 5.5 | > 10 |  |  | 
22 | C=C(C)[C@@H]1CC=C2[C@@H](CC=C3[C@@]2(C)CC[C@@]3(C)[C@H](C)C[C@@H]2C[C@@H](C)C(=O)O2)[C@@]1(C)CCC(=O)OC | 39.7 | 86.8 |  |  | 6.2 | 2.3 | 1.7 | 2.4 |  |  | 
23 | C/C(=C\CO)[C@@H](O)C[C@@H]1[C@@]2(C)CCCC(C)(C)[C@@H]2CC[C@@]1(C)O | 19.5 | 122 | 125.7 | 99.8 |  |  |  |  |  |  | 
24 | CNC(=N)NCCC[C@H](N)C(=O)O [TILARGININE] |  | 105 |  |  |  |  |  |  |  |  | 
25 | C/C(=C\C(=O)C[C@@H](C)[C@H]1CC[C@@]2(C)C3=CC[C@H]4C(C)(C)C(=O)CC[C@]4(C)[C@@H]3CC[C@]12C)C(=O)O | 10.5 | 19.4 | 153.9 | 62.2 | 7.7 | > 10 | 3.2 | 8.7 |  |  | 
